Experimental data as given in paper PMC5771863 (Anesthesiology, 2018).

Key:
Assay type in all cases: cell-based
[1] = target: T1, α1β3F293Cγ2L GABAA receptors (Homo sapiens, UniProt P14867+P28472, F318C); assay: Substituted cysteine modification-protection; conditions: pCMBS + maximal GABA, initial concentrations, 10 μM ALX
[2] = target: T2, α1β3F301Cγ2L GABAA receptors (Homo sapiens, UniProt P14867+P28472, F326C); assay: Substituted cysteine modification-protection; conditions: pCMBS + maximal GABA, 10 to 20 μM ALX, 10 to 20 μM ETO
T2 sequence (P14867 28-456): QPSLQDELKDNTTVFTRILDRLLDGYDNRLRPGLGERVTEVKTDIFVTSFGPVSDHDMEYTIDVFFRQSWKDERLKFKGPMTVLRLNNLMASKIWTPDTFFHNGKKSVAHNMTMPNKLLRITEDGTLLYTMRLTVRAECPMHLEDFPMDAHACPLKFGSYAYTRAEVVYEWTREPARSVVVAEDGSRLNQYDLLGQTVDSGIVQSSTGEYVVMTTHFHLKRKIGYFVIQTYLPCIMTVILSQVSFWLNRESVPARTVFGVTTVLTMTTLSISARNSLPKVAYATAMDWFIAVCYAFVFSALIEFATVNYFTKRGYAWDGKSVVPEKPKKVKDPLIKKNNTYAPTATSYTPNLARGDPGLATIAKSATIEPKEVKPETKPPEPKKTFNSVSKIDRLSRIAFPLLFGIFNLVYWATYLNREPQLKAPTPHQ
T2 sequence (P28472 26-473 F326C): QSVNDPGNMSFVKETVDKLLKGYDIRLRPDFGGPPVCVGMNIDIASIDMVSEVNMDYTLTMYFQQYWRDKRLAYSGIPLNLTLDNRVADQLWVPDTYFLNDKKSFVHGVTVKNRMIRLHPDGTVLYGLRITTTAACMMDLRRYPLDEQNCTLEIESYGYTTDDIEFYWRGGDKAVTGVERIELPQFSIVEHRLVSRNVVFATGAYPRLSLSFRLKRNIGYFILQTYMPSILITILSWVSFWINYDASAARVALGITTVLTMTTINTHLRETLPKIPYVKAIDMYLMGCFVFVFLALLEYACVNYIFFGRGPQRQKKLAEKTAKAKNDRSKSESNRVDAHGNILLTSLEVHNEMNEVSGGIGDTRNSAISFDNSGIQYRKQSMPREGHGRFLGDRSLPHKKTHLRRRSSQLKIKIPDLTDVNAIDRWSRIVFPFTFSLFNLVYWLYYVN
T2 sequence (P18507 40-475 partner): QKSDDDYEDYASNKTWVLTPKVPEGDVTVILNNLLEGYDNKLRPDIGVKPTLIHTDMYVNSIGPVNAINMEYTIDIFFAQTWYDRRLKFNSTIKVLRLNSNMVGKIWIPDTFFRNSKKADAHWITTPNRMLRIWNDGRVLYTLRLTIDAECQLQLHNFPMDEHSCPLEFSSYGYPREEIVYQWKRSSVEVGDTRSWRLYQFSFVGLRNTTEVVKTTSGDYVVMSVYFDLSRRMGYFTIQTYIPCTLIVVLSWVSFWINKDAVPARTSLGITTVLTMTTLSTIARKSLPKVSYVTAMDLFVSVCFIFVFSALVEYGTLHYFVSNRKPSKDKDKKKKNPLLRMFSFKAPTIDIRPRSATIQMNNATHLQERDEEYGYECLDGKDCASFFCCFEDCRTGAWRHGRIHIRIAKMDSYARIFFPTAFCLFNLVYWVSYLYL

[3] = target: GABAA receptors with α1Q242C mutation (Homo sapiens, UniProt P14867+P28472, Q269C); assay: Receptor sensitivity to anesthetics; conditions: authors' unpublished data
[4] = target: α1T237Cβ3γ2L GABAA receptors (Homo sapiens, UniProt P14867+P28472, T264C); assay: Substituted cysteine modification-protection; conditions: 10 μM ALX, 10 μM ETO
[5] = target: wild-type α1β3γ2L GABAA receptors (Homo sapiens, UniProt P14867+P28472); conditions: […] ETO, 5 μM PRO, […] ALX (2 x EC50 tadpole LoRR)
[6] = target: T3, α1β3L297Cγ2L GABAA receptors (Homo sapiens, UniProt P14867+P28472, L322C); assay: Substituted cysteine modification-protection; conditions: pCMBS + maximal GABA
T3 sequence (P14867 28-456): as the sequence (P14867 28-456) above
T3 sequence (P28472 26-473 L322C): as the sequence (P28472 26-473 F326C) above, with L297C, C301F counted along it
T3 sequence (P18507 40-475 partner): as the sequence (P18507 40-475 partner) above

[7] = target: T1, α1β3F293Cγ2L GABAA receptors; conditions: control modification conditions
[8] = target: β3 subunits with Y284C mutations co-expressed with α1 and γ2L (Homo sapiens, UniProt P14867+P28472, Y309C); assay: GABA-activated currents, two-electrode voltage clamp in Xenopus oocytes; conditions: β3Y284C co-expressed with α1 and γ2L in Xenopus oocytes
Outline: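 Human α1 and γ2L were co-expressed with mutant β3 from mRNA (1:1:5, ~50 ng per oocyte) over 48 to 72 hours at 17 °C in ND96. […] A current of ≥ 0.5 μA was required for further experiments.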

[9] = target: T4, α1β3V290Cγ2L GABAA receptors (Homo sapiens, UniProt P14867+P28472, V315C)
[10] = target: α1β3G287Cγ2L GABAA receptors (Homo sapiens, UniProt P14867+P28472, G312C); assay: Functional effect of pCMBS exposure
[11] = target: α1β3T266Cγ2L GABAA receptors (Homo sapiens, UniProt P14867+P28472, T291C); assay: Functional effect of pCMBS exposure
[12] = target: T4, α1β3V290Cγ2L GABAA receptors; assay: Functional effect of pCMBS exposure
[13] = target: α1β3F289Cγ2L GABAA receptors (Homo sapiens, UniProt P14867+P28472, F314C); assay: Functional effect of pCMBS exposure
[14] = target: α1β3E298Cγ2L GABAA receptors (Homo sapiens, UniProt P14867+P28472, E323C); assay: Functional effect of pCMBS exposure
[15] = target: T2, α1β3F301Cγ2L GABAA receptors; assay: Functional effect of pCMBS exposure
[16] = target: T3, α1β3L297Cγ2L GABAA receptors; assay: Functional effect of pCMBS exposure
[17] = target: α1β3γ2L GABAA receptors (wild-type) (Homo sapiens, UniProt P14867+P28472); assay: Functional effect of pCMBS exposure
[18] = target: α1β3M283Cγ2L GABAA receptors (Homo sapiens, UniProt P14867+P28472, M308C); assay: Functional effect of pCMBS exposure
[19] = target: α1β3T262Cγ2L GABAA receptors (Homo sapiens, UniProt P14867+P28472, T287C); assay: Functional effect of pCMBS exposure
[20] = target: T1, α1β3F293Cγ2L GABAA receptors; assay: Functional effect of pCMBS exposure
[21] = target: α1β3M286Cγ2L GABAA receptors (Homo sapiens, UniProt P14867+P28472, M311C); assay: Functional effect of pCMBS exposure
[22] = low concentrations of anesthetics

T1 sequence (P14867 28-456): as the sequence (P14867 28-456) above
T1 sequence (P28472 26-473 F318C): as the sequence (P28472 26-473 F326C) above, with F293C, C301F counted along it
T1 sequence (P18507 40-475 partner): as the sequence (P18507 40-475 partner) above

CCOC(=O)c1cncn1[C@H](C)c1ccccc1 [ETO, R-Etomidate]
effect on apparent rate of pCMBS modification [1]: accelerated
effect on apparent rate of pCMBS modification [2]: unaffected
receptor sensitivity to anesthetic [3]: insensitivity to ALX, but not to ETO
effect on pCMBS modification rates [4]: inhibited modification
enhancement of gating of receptors activated with EC5 GABA [5]: similarly enhance
effect on apparent rate of pCMBS modification ([6]; 50 μM ALX vs. 50 μM ETO): inhibition by ALX, but not ETO
effect on apparent rate of pCMBS modification [6, 22]: unaffected

NCCCC(=O)O [GABA, γ-Aminobutyric acid]
fraction of receptors activated by maximal GABA [7]: about 16%
GABA-activated currents [8]: No GABA-activated currents were detected

CC(C)c1cccc(C(C)C)c1O [PRO, 2,6-diisopropylphenol]
effect on apparent rate of pCMBS modification [1]: accelerated
enhancement of gating of receptors activated with EC5 GABA [5]: similarly enhance
effect on apparent rate of pCMBS modification [6, 22]: unaffected

C=CCC1(c2cccc(C3(C(F)(F)F)N=N3)c2)C(=O)NC(=O)N(C)C1=O (stereo not drawn) [mTFD-MPAB, R-allyl-m-trifluoromethyl-mephobarbital]
effect on apparent rate of pCMBS modification [9]: unaffected

O=S(=O)([O-])c1cc[c]([Hg][Cl])cc1.[Na+] [pCMBS, Para-chloromercuribenzenesulfonic acid sodium salt]
Maximal Effect of pCMBS Modification (range): ↑ lo/hi GABA response [10]: ↑ lo/hi GABA response (2.3 to 3.5-fold)
Maximal Effect of pCMBS Modification (range): ↑ lo/hi GABA response [11]: ↑ lo/hi GABA response (10 to 13-fold)
Maximal Effect of pCMBS Modification (range): ↑ lo/hi GABA response [12]: ↑ lo/hi GABA response (2.3 to 3.1-fold)
Maximal Effect of pCMBS Modification (range): ↑ lo/hi GABA response [13]: ↑ lo/hi GABA response (2.8 to 4.0-fold)
Maximal Effect of pCMBS Modification (range): ↑ lo/hi GABA response [14]: ↑ lo/hi GABA response (3.5 to 5.5-fold)
Maximal Effect of pCMBS Modification (range): ↑ lo/hi GABA response [15]: ↑ lo/hi GABA response (3.8 to 4.9-fold)
Maximal Effect of pCMBS Modification (range): ↑ lo/hi GABA response [16]: ↑ lo/hi GABA response (5.5 to 7.2-fold)
Maximal Effect of pCMBS Modification (range) [17]: No effect
effect of pCMBS exposure on receptor function ([17]; pCMBS at 1 mM for 60 s): unaffected
Maximal Effect of pCMBS Modification (range) [18]: No effect
Maximal Effect of pCMBS Modification (range): Reduce max current [19]: Reduce max current (95–99%)
effect of pCMBS exposure on activation by GABA ([19]; low and high GABA): similarly reduced activation by both low and high GABA
Maximal Effect of pCMBS Modification (range): ↑ lo/hi GABA response [20]: ↑ lo/hi GABA response (2.6 to 4.3-fold)
Maximal Effect of pCMBS Modification (range): ↑ lo/hi GABA response [21]: ↑ lo/hi GABA response (5.8 to 7.8-fold)
